High-throughput results as filed in PubChem BioAssay.
A selection: hits, their analogues and other compounds. The true share with any hit is near 3.4%.
TAAR1 agonist – human TAAR1 agonists, primary screen, Fluo-8 calcium fluorescence, CHO RD-HGA16 cells; Trace amine-associated receptor 1 (Homo sapiens), Q96RJ0; vehicle wells 0%, saturating PEA agonist 100%; activation, % at 3 µM; hit rate 0.99% among 360,000; AID 624467, 2012;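 active = activation above the mean activation of all test compounds in the run plus 3 SD, cut at about 38% in these data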
Target sequence (Q96RJ0 whole entry, looked up): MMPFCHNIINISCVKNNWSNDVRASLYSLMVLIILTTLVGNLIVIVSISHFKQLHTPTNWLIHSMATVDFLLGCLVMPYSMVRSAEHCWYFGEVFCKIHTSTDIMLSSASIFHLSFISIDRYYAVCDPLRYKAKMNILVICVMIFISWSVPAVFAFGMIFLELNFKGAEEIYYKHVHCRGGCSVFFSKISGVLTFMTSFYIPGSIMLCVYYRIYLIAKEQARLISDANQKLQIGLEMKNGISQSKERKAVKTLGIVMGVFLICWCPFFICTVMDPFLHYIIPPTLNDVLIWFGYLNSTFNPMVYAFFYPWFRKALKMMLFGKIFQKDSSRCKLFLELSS
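Test system: RD-HGA16 (CHO) cells co-expressing Gα16 and hTAAR1; dosing: one-point dosing at 3 µM (nominal); timing: 17-24 h seeding, 75 min 37 °C dye, 30 min RT; signal: kinetic Fluo-8 calcium fluorescence; read-out basis: % activation relative to PEA EC100 response; controls: DMSO and PEA EC100; replicates: n 1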
TRPML3 agonist – human TRPML3 channel agonists, primary screen, cell-based, HEK293 TRPML3-YFP, Fluo-8 calcium fluorescence, 3 µM; Mucolipin-3 (Homo sapiens), Q8TDD5; activation, % at 3 µM; hit rate 0.29% among 220,000; 100% = the carbachol control signal;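 active = activation above its plate's cutoff, the mean activation of the plate's test wells plus 3 SD, cut at about 12% in these data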;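 note: 0% = DMSO only wells and 100% = carbachol wells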
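Material: TRPML3-YFP stable HEK293 cells | Dosing: One concentration, 3 µM nominal, 0.3% DMSO | Timing: 125 s total fluorescence read per well | Technique: Fluo-8 calcium dye fluorescence, ex 470-495, em 515-575 nm | Measure: Percent activation from peak-to-basal fluorescence ratio, scaled between DMSO and carbachol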
LANA-H2B inh – blockers of LANA interaction with H2A/H2B – biochemical, FP readout, HTS, primary screen | Protein LANA1 (Human herpesvirus 8 type P (isolate GK18)), Q9QR71 | hit rate 0.6% among 320,000 | cell-free LANA-H2A/H2B peptide, fluorescence polarization | AID 2629, 2010 | inhibition, % (no concentration beside the values); in the data active = inhibition mostly above about 10%, no sharp cut-off; inactive = mostly below about 6.7%
TAAR1 antag – human TAAR1 antagonists, primary screen, Fluo-8 calcium fluorescence, CHO RD-HGA16 cells; antagonist; inhibition, % at 3 µM; hit rate 1.5% among 360,000; AID 624466, 2012;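 active = inhibition above a per-plate cutoff, the mean inhibition of test compounds on that plate plus 3 SD, cut at about 49% in these data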;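 note: 0% = DMSO plus EC80 beta-PEA response and 100% = DMSO alone without agonist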
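Assay system: RD-HGA16 CHO cells with stable hTAAR1 and Gα16 / Reagent: EC80 β-phenethylamine stimulus / Doses: 3 µM, single point / Timing: dye loading 75 min at 37 °C, then 30 min room temperature / Measured by: Fluo-8 intracellular calcium dye fluorescence, real-time kinetic reads / Controls: vehicle wells and EC80 agonist wells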
TRPN1 ag – zebrafish TRPN1 channel agonists, primary screen, cell-based, HEK293, calcium fluorescence | transient receptor potential cation channel N1 (TRPN1/NompC), Danio rerio | HEK293 zebrafish TRPN1-YFP, Fluo-8 calcium fluorescence; 100% = response to 87 µM carbachol | activation, % at 3 µM | hit rate 0.18% among 220,000;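 active = activation above its plate's cutoff, the mean activation of test wells on that plate plus 3 SD, cut at about 19% in these data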;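 note: 0% = DMSO alone and 100% = 87 µM carbachol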
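Material – zebrafish TRPN1-YFP in HEK293 cells · Doses – 3 µM single point · Schedule – dye 1 h 37 °C plus 30 min RT · Signal – Fluo-8 calcium fluorescence, excitation 470-495 nm, emission 515-575 nm · Read-out – % activation versus carbachol response · Control set – carbachol high, DMSO low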
GPR7 antagonist – GPR7 receptor antagonists, primary screen, cell-based, fluorescence, single concentration | Neuropeptides B/W receptor type 1 (Homo sapiens), P48145 | GPR7-expressing cells, fluorescence antagonist assay | inhibition, % at 4.4 µM | hit rate 1.1% among 290,000; in the data active = inhibition above about 16%, passing the limit was not always enough;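 note: cells stimulated with the agonist NPW; 0% = agonist with vehicle and 100% = vehicle without agonist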
Active calls of the source: *; . = not tested or not shown.

SMILES | TAAR1 agonist | TRPML3 agonist | LANA-H2B inh | TAAR1 antag | TRPN1 ag | GPR7 antagonist
CCc1ccc(NS(=O)(=O)c2c(C(=O)N3CCCCCC3)c(C)n(C)c2C)cc1 | -0.2 | . | 4.3 | -11.7 | . | -2.8
Nc1cc([N+](=O)[O-])ccc1Nc1ccc(O)cc1 | 10.7 | -0.3 | -0.1 | 56.6* | 0.0 | 0.5
CCC(=O)Nc1ccccc1C(=O)OCC(=O)c1ccc2ccccc2c1 | 8.7 | 0.6 | 4.1 | 29.4 | 0.0 | 18.9*
COc1cccc(CNC(=O)[C@H]2CCCN2C(=O)[C@H]2CCCN2S(=O)(=O)c2cccc(C)c2)c1 | -0.7 | . | . | 3.2 | . | .
c1ccc(CN2c3ccccc3-c3nc4ccccc4n3C2c2ccccn2)cc1 (stereo not given) | 11.6 | -1.9 | -2.2 | 54.8* | -2.8 | 12.7
COc1ccc(S(=O)(=O)/N=C2\C=C(Nc3ccc(O)cc3)C(=O)c3ccccc32)cc1 | 0.6 | . | -1.1 | 51.2* | . | -28.0
Cc1ccc(NS(=O)(=O)c2ccc(C)c(NC(=S)NCCN3CCOCC3)c2)c(C)c1 | 3.4 | . | 17.0 | -12.9 | . | .
Cc1cc(N2CCN(CC(C)(C)O)C[C@H]2C)ccc1N1CCN(Cc2ccccc2)[C@@H](C)C1 | 2.2 | . | . | -23.9 | . | .
CCOC(=O)c1c(S(=O)(=O)NCCc2ccccc2)c(C)n(C)c1C | 38.6* | . | 1.3 | -18.2 | . | 9.3
COc1cc(C(=O)NNC(=O)c2ccc3c(c2)OCCO3)cc(OC)c1OC | 4.0 | . | 2.9 | -6.3 | . | .
Cc1c(C(=O)N2CCN(c3ccccn3)CC2)oc2c1C(=O)CC(C)(C)C2 | 12.4 | . | 6.4 | 48.5 | . | -5.3
COc1ccc(-n2c(C)ccc2-c2ccccc2)cn1 | 2.5 | . | 78.8* | -26.8 | . | -5.0
Cc1cccc(N(CC(=O)NCc2ccco2)S(=O)(=O)c2ccccc2)c1 | 1.0 | . | . | -1.9 | . | .
COc1ccc(CCN2CC(C(=O)N(C)Cc3ccccc3OC)CCC2=O)cc1 (stereo not given) | 0.1 | . | 12.3* | -1.3 | . | -4.5
CC(C)OCCCNC(=O)CN1C(=O)c2cccc3cccc1c23 | 5.5 | . | -5.4 | -1.5 | . | -14.5
CCCC(=O)OC[C@H]1CN(C2CCCC2)S(=O)(=O)c2c(Oc3ccc(F)cc3OC)cccc2O1 | 0.5 | . | . | -9.6 | . | .
CCC(C)(C)n1nnnc1C(c1cc2ccc(OC)cc2[nH]c1=O)N1CCc2ccccc2C1 (stereo not given) | 74.7* | 0.8 | -21.4 | 3.0 | 0.7 | -8.9
CCN(C(=O)CN1CCCCC1)c1c(N)n(Cc2ccccc2)c(=O)[nH]c1=O | 0.1 | . | 0.7 | -5.5 | . | .
O=[N+]([O-])c1cc(/C=N/NC(=S)Nc2ccccc2Cl)ccc1Cl | -0.2 | 0.5 | -1.6 | 11.2 | -0.3 | 29.6*
CC(=O)Nc1ccc(S(=O)(=O)N2CCN(CC(=O)N3CCOCC3)CC2)cc1 | 0.4 | -0.6 | 0.7 | -3.1 | -1.5 | 20.0*
COc1ccc(NC(=O)c2cc(-c3cccs3)on2)cc1OC | 42.3* | -0.1 | -2.5 | 13.1 | 0.0 | -14.5
CCC1(c2ccccc2)NC(=O)N(CC(=O)Nc2ccccc2N2CCCC2)C1=O (stereo not given) | 38.8* | . | -0.2 | 3.2 | . | .
Cc1nn(-c2ccccc2)c(C)c1NC(=O)COC(=O)c1ccc(S(=O)(=O)C(F)F)cc1 | 16.0 | . | 0.3 | 48.6* | . | .
C[C@H]1CN([C@@H](C)CO)C(=O)c2cccc(NC(=O)Nc3ccc(C(F)(F)F)cc3)c2O[C@@H]1CN(C)Cc1ccc(Cl)c(Cl)c1 | 15.2 | . | 6.4 | 51.3* | . | .
Cc1c(NCc2cc(Cl)cc(Cl)c2O)c(=O)n(-c2ccccc2)n1C | 6.8 | 0.7 | 0.9 | 15.8 | -0.8 | -0.6
CC(C)Cn1c(N)c(C(=O)COC(=O)c2cc(S(=O)(=O)N3CCOCC3)ccc2Br)c(=O)n(C)c1=O | 21.5 | . | 4.9 | 54.4* | . | .
